Data on 13 molecules can be found in ChEMBL document CHEMBL3085677, “Novel coumarin-3-carboxamides bearing N-benzylpiperidine moiety as potent acetylcholinesterase inhibitors” (Eur J Med Chem, 2013).

What is called IC50 is the point on the concentration scale where inhibition reaches its midpoint. Low readings indicate greater potency in that assay, high ones weaker potency in that assay.

Data set [1] can be described thus: Selectivity index, ratio of IC50 for equine serum BChE to IC50 for electric eel AChE. The gist of the method:
(§1)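 Ellman-type assay at 25 °C with eel AChE (Type V-S) or equine serum BuChE, added as a 2.5 unit/mL enzyme solution. Medium was 0.1 M phosphate buffer pH 8.0 with DTNB added from a 0.01 M solution. Inhibitor was preincubated 15 min before acetylthiocholine or butyrylthiocholine iodide. ΔA412 was read over 6 min, corrected against a non-enzymatic blank. Five concentrations in triplicate gave 20–80% inhibition. IC50 came graphically from log-concentration curves, mean of three experiments; SI = IC50 BuChE/IC50 AChE.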

Another data set deals with Cholinesterase (Equus caballus, UniProt P81908). The data set is described as follows: Inhibition of equine serum BChE using butyrylthiocholine iodide as substrate preincubated for 15 mins prior to substrate addition by Ellman's method. In short, it runs like this:
as §1

A further data set has as its target Acetylcholinesterase (Electrophorus electricus, UniProt O42275). The data set is described as follows: Inhibition of electric eel AChE using acetylcholine as substrate preincubated for 15 mins prior to substrate addition by Ellman's method.
Data set [2] in a line: Cytotoxicity against rat PC12 cells at 1 to 100 uM after 24 hrs by MTT assay. Type of data set: cell-based. Conditions: pc-12, 24 h.
A further data set deals with PC-12. The data set is described as follows: Protection against H2O2-induced cell death in rat PC12 cells pretreated at 1 to 100 uM for 3 hrs before H2O2 challenge using DAPI staining method. Type of data set: functional, cell-based. In short, it runs like this: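 Rat PC12 cells grown in RPMI 1640 with 10% FCS and penicillin/streptomycin, plated at 10^4 cells/well. Held 2 days serum-free, then given NGF 50 ng/ml for 5 days until neurites formed. Pretreated 3 h at three compound levels before H2O2 challenge. Apoptosis judged by DAPI added to live cells for 20 min. Viability read by MTT after 24 h.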

Data set [3] addresses Acetylcholinesterase (Electrophorus electricus) (UniProt O42275). The data set is described as follows: Ratio of donepezil IC50 to compound IC50 for electric eel AChE using acetylcholine as substrate preincubated for 15 mins prior to substrate addition by Ellman's method. A general note: In Ellman's method for cholinesterases, released thiocholine reacts with DTNB.
For data set [4] the target is unchanged. Briefly: Mixed-type inhibition of electric eel AChE using acetylcholine as substrate by Lineweaver-Burk plot method. In short, it runs like this: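 Kinetics used eel AChE with inhibitor fixed at 0.357, 3.57 or 11.9 nM. Initial velocities were measured across several acetylthiocholine concentrations. Reciprocal velocity (1/v) was plotted against 1/[ATCh] (double-reciprocal plot).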

Calls of active or inactive are those of the source. The rule behind the calls is not given here.

Acetylcholinesterase, sequence (O42275 whole entry): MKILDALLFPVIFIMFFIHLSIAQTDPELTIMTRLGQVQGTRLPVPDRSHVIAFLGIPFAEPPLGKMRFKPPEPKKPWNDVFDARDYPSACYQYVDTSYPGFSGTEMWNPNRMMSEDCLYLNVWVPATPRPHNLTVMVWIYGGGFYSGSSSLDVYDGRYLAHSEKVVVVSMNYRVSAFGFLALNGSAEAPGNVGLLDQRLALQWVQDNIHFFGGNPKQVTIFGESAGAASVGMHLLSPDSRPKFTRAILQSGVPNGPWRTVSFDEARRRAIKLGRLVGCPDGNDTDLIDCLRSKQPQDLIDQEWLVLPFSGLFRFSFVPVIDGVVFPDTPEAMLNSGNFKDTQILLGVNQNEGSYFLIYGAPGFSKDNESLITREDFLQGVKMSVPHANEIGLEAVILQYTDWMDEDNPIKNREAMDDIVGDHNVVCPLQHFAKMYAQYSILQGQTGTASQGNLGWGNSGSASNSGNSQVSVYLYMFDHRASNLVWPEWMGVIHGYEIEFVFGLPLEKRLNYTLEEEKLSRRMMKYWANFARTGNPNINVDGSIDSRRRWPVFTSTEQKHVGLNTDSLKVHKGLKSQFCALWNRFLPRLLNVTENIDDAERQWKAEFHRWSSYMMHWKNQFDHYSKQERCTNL
Cholinesterase, sequence (P81908 whole entry): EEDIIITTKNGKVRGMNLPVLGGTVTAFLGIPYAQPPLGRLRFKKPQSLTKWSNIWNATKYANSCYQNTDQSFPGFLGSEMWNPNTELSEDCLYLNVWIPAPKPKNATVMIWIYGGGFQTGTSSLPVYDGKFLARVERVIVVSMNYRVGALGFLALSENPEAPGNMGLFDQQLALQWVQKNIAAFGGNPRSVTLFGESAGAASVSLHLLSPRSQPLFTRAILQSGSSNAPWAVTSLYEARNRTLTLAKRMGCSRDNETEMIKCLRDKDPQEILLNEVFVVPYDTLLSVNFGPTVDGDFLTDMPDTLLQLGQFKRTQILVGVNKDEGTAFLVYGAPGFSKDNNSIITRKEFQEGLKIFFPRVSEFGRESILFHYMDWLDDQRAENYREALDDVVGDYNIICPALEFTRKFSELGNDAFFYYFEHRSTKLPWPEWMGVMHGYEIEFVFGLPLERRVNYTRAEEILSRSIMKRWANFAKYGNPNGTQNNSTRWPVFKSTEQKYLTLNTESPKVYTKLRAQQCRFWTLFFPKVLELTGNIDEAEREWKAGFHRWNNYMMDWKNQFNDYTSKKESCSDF
Acetylcholinesterase (Electrophorus electricus), sequence (O42275 24-633 limits assumed): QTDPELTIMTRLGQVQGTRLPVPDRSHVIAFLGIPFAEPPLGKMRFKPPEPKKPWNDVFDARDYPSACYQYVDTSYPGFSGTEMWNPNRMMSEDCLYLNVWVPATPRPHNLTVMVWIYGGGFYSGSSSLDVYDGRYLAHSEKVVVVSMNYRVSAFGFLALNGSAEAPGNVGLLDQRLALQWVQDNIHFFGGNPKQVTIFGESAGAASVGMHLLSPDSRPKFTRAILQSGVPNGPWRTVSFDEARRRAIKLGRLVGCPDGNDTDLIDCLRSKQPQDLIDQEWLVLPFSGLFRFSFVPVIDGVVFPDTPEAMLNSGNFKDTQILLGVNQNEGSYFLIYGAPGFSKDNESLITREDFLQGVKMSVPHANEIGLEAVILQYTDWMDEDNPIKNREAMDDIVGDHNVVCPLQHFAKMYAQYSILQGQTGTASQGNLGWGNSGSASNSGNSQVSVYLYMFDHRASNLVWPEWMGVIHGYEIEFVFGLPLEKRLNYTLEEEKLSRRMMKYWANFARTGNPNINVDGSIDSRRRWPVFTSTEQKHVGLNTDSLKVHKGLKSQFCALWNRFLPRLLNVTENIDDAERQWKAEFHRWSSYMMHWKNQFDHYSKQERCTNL

For `COc1cccc2cc(C(=O)NC3CCN(Cc4ccccc4)CC3)c(=O)oc12`, in data set [1], the Ratio IC50 turned out to be 32. The IC50 against Cholinesterase was found to be 20000 nM; against Acetylcholinesterase, 633 nM.

Take `O=C(NCCC1CCN(Cc2ccccc2)CC1)c1cc2cc(Br)ccc2oc1=O`: the Ratio IC50 in data set [1] was found to be 210. Besides, in data set [2], the Activity result is given as “Non-toxic”. In addition, the IC50 was found to be 420 nM against Cholinesterase and 2 nM against Acetylcholinesterase. The result in the data set with PC-12 was Active.

For the molecule `O=C(NCCC1CCN(Cc2ccccc2)CC1)c1cc2ccc(O)cc2oc1=O`, the Ratio IC50 in data set [1] was 321. The figures for the IC50 at Cholinesterase and on Acetylcholinesterase were 46000 nM and 143 nM, respectively.

Take `O=C(NCCC1CCN(Cc2ccccc2)CC1)c1cc2cc([N+](=O)[O-])ccc2oc1=O`: the Ratio IC50 was 26300 in data set [1] and 46 in data set [3]. In addition, the Activity entry in data set [2] is given as “Non-toxic”. Besides, the IC50 on Cholinesterase was 7900 nM; at Acetylcholinesterase, 0.3 nM. Moreover, the result in the data set with PC-12 was Active. For the same molecule, the inhibition result in data set [4] is “Active”.

As for `COc1cccc2cc(C(=O)NCCC3CCN(Cc4ccccc4)CC3)c(=O)oc12`, the Ratio IC50 in data set [1] turned out to be 9000. Besides, the IC50 on Cholinesterase was found to be 18000 nM; against Acetylcholinesterase, 2 nM.

Turning to `COc1ccc2cc(C(=O)NCCC3CCN(Cc4ccccc4)CC3)c(=O)oc2c1`, in data set [1], the Ratio IC50 worked out at 71. Moreover, the Activity result in data set [2] was “Non-toxic”. For the same molecule, the IC50 against Cholinesterase amounted to 357 nM; on Acetylcholinesterase, 5 nM. For the same molecule, the outcome with PC-12 was Active.

For `O=C(NC1CCN(Cc2ccccc2)CC1)c1cc2ccccc2oc1=O`, the Ratio IC50 in data set [1] is 14. Besides, the values for the IC50 at Cholinesterase and at Acetylcholinesterase were 17000 nM and 1200 nM, respectively.

As for `COc1ccc2cc(C(=O)NC3CCN(Cc4ccccc4)CC3)c(=O)oc2c1`, in data set [1], the Ratio IC50 was 147. In addition, the 50% inhibitory concentration (IC50) at Cholinesterase was found to be 27000 nM; against Acetylcholinesterase, 183 nM.

For `O=C(NC1CCN(Cc2ccccc2)CC1)c1cc2cc([N+](=O)[O-])ccc2oc1=O`, the Ratio IC50 in data set [1] worked out at 51. Moreover, the results for the IC50 on Cholinesterase and against Acetylcholinesterase were 22000 nM and 430 nM, respectively.

Regarding `O=C(NC1CCN(Cc2ccccc2)CC1)c1cc2cc(Br)ccc2oc1=O`, the Ratio IC50 in data set [1] was found to be 1400. Moreover, the IC50 amounted to 42000 nM at Cholinesterase and 30 nM on Acetylcholinesterase.

In the case of `O=C(NCCC1CCN(Cc2ccccc2)CC1)c1cc2ccccc2oc1=O`, the Ratio IC50 in data set [1] was determined as 14. Further, the IC50 at Cholinesterase worked out at 371 nM; against Acetylcholinesterase it was 26 nM.

With `O=C(NCCC1CCN(Cc2ccccc2)CC1)c1cc2cc(O)ccc2oc1=O`, the Ratio IC50 in data set [1] turned out to be 222. In addition, the IC50 on Cholinesterase was 15600 nM; against Acetylcholinesterase, 70 nM.

For `O=C(NC1CCN(Cc2ccccc2)CC1)c1cc2ccc(O)cc2oc1=O`, in data set [1], the Ratio IC50 amounted to 32. The IC50 against Cholinesterase was 55000 nM; on Acetylcholinesterase, 1700 nM.
